Assay results from different studies.
Protocols differ between the studies behind these lines.
PDGFRA D842V: Platelet-derived growth factor receptor alpha (PDGFRA, Homo sapiens, UniProt P16234, D842V)
PDGFRA: Platelet-derived growth factor receptor alpha (PDGFRA, Homo sapiens, UniProt P16234)
PDGFRA V561D: Platelet-derived growth factor receptor alpha (PDGFRA, Homo sapiens, UniProt P16234, V561D)

With Cc1ccc(NC(=O)c2ccc(C)c(C(F)(F)F)c2)cc1C#Cc1nn(C2CCC(O)CC2)c2ncnc(N)c12 (stereo not drawn) the remaining activity was 0% (PDGFRA D842V; enzyme activity, inhibitor; 10 µM).
Cc1ccc(C(=O)NCc2ccsc2)cc1C#Cc1cn(C(C)C)c2ncnc(N)c12 gave an activity vs control of 2% (PDGFRA D842V; enzyme activity, inhibitor; 1 µM).
For NS(=O)(=O)c1cc(NC(=O)Cc2ccccc2)ccc1Oc1cccc(Cl)c1, the remaining binding was 80% (PDGFRA; cell-free assay, competition with immobilised ligand; 1 µM).
For CCCOc1ccc(OC)c(F)c1C(=O)c1ccc(C(=O)N[C@@H]2CNC[C@H]2NC(=O)c2ccc3[nH]ncc3c2)cc1, the remaining activity was 89% (PDGFRA; enzyme activity, inhibitor; 10 µM).
With Cc1cc(NC(=O)c2cccc3cc(-c4cccc5[nH]nc(N)c45)ccc23)ccc1F the activity vs control was 4% (PDGFRA V561D; enzyme activity, inhibitor; 0.1 µM).
Cc1cnc(NC2CCOCC2)nc1-n1cnc(C(=O)NC(CN)c2cc(F)cc(Cl)c2)c1 (stereo not drawn) has a remaining activity of 100% (PDGFRA V561D; enzyme activity, inhibitor, radiometric; 1 µM).
With Cn1nc(C(=O)NCc2ccc(C(=O)O)cc2)cc1-c1ccc2[nH]ccc2c1 the remaining binding was 100% (PDGFRA; cell-free assay, competition with immobilised ligand; 0.1 µM).
With COc1cc(-c2cc(-c3ccc(N4CCNCC4)cc3)cnc2N)cc(OC)c1OC the inhibition was 86% (PDGFRA V561D; enzyme activity, inhibitor; 1 µM).
With CNC(=O)c1cc(Oc2ccc(NC(=O)Nc3ccc(Cl)c(C(F)(F)F)c3)cc2)ccn1 the inhibition was 86% (PDGFRA D842V; enzyme activity, inhibitor; 0.3 µM).
